{
  "source": "ChEMBL document CHEMBL1629563",
  "about": "“Pharmacokinetic and safety evaluation of BILR 355, a second-generation nonnucleoside reverse transcriptase inhibitor, in healthy volunteers” (Antimicrob Agents Chemother, 2008)",
  "key": {"Homo sapiens [1]": {"tested_on": "Homo sapiens", "test": "Toxicity in healthy human assessed as occurrence of fatigue at 75 mg, po administered as single dose relative to control", "type": "organism-based", "settings": "in vivo"}, "Homo sapiens [2]": {"tested_on": "Homo sapiens", "test": "Toxicity in healthy human assessed as occurrence of migraine at 100 mg, po administered as single dose relative to control", "type": "organism-based", "settings": "in vivo"}, "Homo sapiens [3]": {"tested_on": "Homo sapiens", "test": "Toxicity in healthy human assessed as occurrence of constipation at 1 mg, po administered as single dose relative to control", "type": "organism-based", "settings": "in vivo"}, "Homo sapiens [4]": {"tested_on": "Homo sapiens", "test": "Toxicity in healthy human assessed as occurrence of migraine at 12.5 mg, po administered as single dose relative to control", "type": "organism-based", "settings": "in vivo"}, "[5]": {"test": "Drug excretion in healthy human urine assessed as unchanged drug at 62.5 mg, po administered as single dose coadministered with 100 mg of ritonavir by high-pressure liquid chromatography-tandem mass spectrometry/mass spectrometry method", "type": "ADME, organism-based", "settings": "read-out: Drug uptake", "in_short": "(§1)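 Ritonavir 100 mg was given 10 h before and with one oral dose of BILR 355 in PEG solution. Urine was collected by weight as predose blank, then 0-6, 6-24 and 24-72 h, stored at −20°C and assayed by LC-MS/MS. fe = unchanged drug excreted (Ae) as a percentage of dose. Line 50: high-fat breakfast 30 min before dosing.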"}, "[6]": {"test": "Drug excretion in healthy human urine assessed as unchanged drug at 50 mg, po administered as single dose by high-pressure liquid chromatography-tandem mass spectrometry/mass spectrometry method", "type": "ADME, organism-based", "settings": "read-out: Drug uptake", "in_short": "(§2)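 Urine was collected by weight after one oral dose of BILR 355 in PEG solution in fasted healthy males. Intervals were predose blank, 0-6, 6-24 and 24-72 h, with the bladder voided before each. Aliquots were stored at −20°C and assayed by LC-MS/MS. fe = amount of unchanged drug excreted (Ae) as a percentage of the administered dose.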"}, "[7]": {"test": "Mean residence time in healthy human at 50 mg, po administered as single dose coadministered with 100 mg of ritonavir", "type": "ADME, organism-based", "settings": "in vivo"}, "[8]": {"test": "AUC (0 to infinity) in healthy human at 5 mg, po administered as single dose coadministered with 100 mg of ritonavir", "type": "ADME, organism-based", "parameters": "dose 5 mg, time infinity, route oral", "settings": "plasma", "in_short": "(§3)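 Healthy male volunteers, fasted. Ritonavir 100 mg given 10 h before and again together with single oral BILR 355 in PEG solution. EDTA plasma sampled predose to 144 h. LC-MS/MS assay after protein precipitation. Noncompartmental analysis, AUC by linear up/log down trapezoidal rule; Vss = CL/F·(MRTp.o. − 1/Ka).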"}, "[9]": {"test": "Mean residence time in healthy human at 25 mg, po administered as single dose", "type": "ADME, organism-based", "settings": "in vivo"}, "[10]": {"test": "Mean residence time in healthy human at 12.5 mg, po administered as single dose", "type": "ADME, organism-based", "settings": "in vivo"}, "Homo sapiens [11]": {"tested_on": "Homo sapiens", "test": "Toxicity in healthy human assessed as occurrence of neurological eyelid disorder at 25 mg, po administered as single dose relative to control", "type": "organism-based", "settings": "in vivo"}, "[12]": {"test": "Apparent volume of distribution in terminal phase in healthy human at 12.5 mg, po administered as single dose", "type": "ADME, organism-based", "settings": "in vivo, read-out: Vz/F", "in_short": "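Single fasting oral dose of BILR 355 in PEG solution with 200 ml tap water, given to healthy males. Standard breakfast came 60-90 min after the dose. EDTA plasma was sampled predose to 144 h, stored below −18°C and assayed by LC-MS/MS after protein precipitation. Noncompartmental analysis gave Vz/F. Vss/F = CL/F·(MRTp.o. − 1/Ka), with Ka from compartmental modelling.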"}, "Homo sapiens [13]": {"tested_on": "Homo sapiens", "test": "Ratio of half life in human at 25 mg, po in presence of 100 mg of ritonavir to half life in human at 25 mg, po", "type": "ADME, organism-based", "settings": "in vivo"}, "Homo sapiens [14]": {"tested_on": "Homo sapiens", "test": "Toxicity in healthy human assessed as occurrence of migraine at 1 mg, po administered as single dose relative to control", "type": "organism-based", "settings": "in vivo"}, "[15]": {"test": "Apparent volume of distribution at steady state in healthy human at 100 mg, po administered as single dose", "type": "ADME, organism-based", "settings": "in vivo, read-out: Vss/F", "in_short": "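Healthy male volunteers, six active plus two placebo per dose group, single oral dose in PEG solution with 200 ml water after overnight fast; breakfast 60 to 90 min post-dose. EDTA plasma sampled predose to 144 h. Assayed by validated LC-MS/MS after protein precipitation. Noncompartmental analysis, AUC by linear up/log down trapezoidal rule; Vss = CL/F·(MRTp.o. − 1/Ka).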"}, "[16]": {"test": "Tmax in healthy human at 62.5 mg, po administered as single dose coadministered with 100 mg of ritonavir", "type": "ADME, organism-based", "settings": "in vivo"}, "[17]": {"test": "Apparent volume of distribution at steady state in high fat fed healthy human at 50 mg, po administered as single dose coadministered with 100 mg of ritonavir", "type": "ADME, organism-based", "settings": "in vivo, read-out: Vss/F", "in_short": "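Fed cohort: healthy males ate an FDA-recipe high-fat breakfast (about 150/250/500-600 cal from protein/carbohydrate/fat) 30 min before a 50 mg oral dose of BILR 355 in PEG solution. Ritonavir 100 mg was given 10 h before and with the dose. Plasma was sampled over 144 h and assayed by LC-MS/MS. Noncompartmental analysis gave Cmax and Vz/F. Vss/F = CL/F·(MRTp.o. − 1/Ka).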"}, "[18]": {"test": "Drug excretion in healthy human urine assessed as unchanged drug at 37.5 mg, po administered as single dose coadministered with 100 mg of ritonavir by high-pressure liquid chromatography-tandem mass spectrometry/mass spectrometry method", "type": "ADME, organism-based", "settings": "read-out: Drug uptake", "in_short": "as §1"}, "[19]": {"test": "Apparent volume of distribution at steady state in healthy human at 12.5 mg, po administered as single dose coadministered with 100 mg of ritonavir", "type": "ADME, organism-based", "settings": "in vivo, read-out: Vss/F", "in_short": "as §3"}, "Homo sapiens [20]": {"tested_on": "Homo sapiens", "test": "Toxicity in healthy human assessed as occurrence of herpes simplex at 5 mg, po administered as single dose relative to control", "type": "organism-based", "settings": "in vivo"}, "Homo sapiens [21]": {"tested_on": "Homo sapiens", "test": "Toxicity in healthy human assessed as occurrence of increase in alanine aminotransferase level at 50 mg, po administered as single dose relative to control", "type": "organism-based", "settings": "in vivo"}, "Homo sapiens [22]": {"tested_on": "Homo sapiens", "test": "Toxicity in healthy human assessed as occurrence of nausea at 5 mg, po administered as single dose relative to control", "type": "organism-based", "settings": "in vivo"}, "Homo sapiens [23]": {"tested_on": "Homo sapiens", "test": "Toxicity in healthy human assessed as occurrence of fatigue at 25 mg, po administered as single dose relative to control", "type": "organism-based", "settings": "in vivo"}, "Homo sapiens [24]": {"tested_on": "Homo sapiens", "test": "Toxicity in healthy human assessed as occurrence of neurological eyelid disorder at 75 mg, po administered as single dose relative to control", "type": "organism-based", "settings": "in vivo"}, "[25]": {"test": "AUC (0 to last) in healthy human at 50 mg, po administered as single dose coadministered with 100 mg of ritonavir", "type": "ADME, organism-based", "parameters": "dose 50 mg, time 0 - last, route oral", "settings": "plasma", "in_short": "as §3"}, "Homo sapiens [26]": {"tested_on": "Homo sapiens", "test": "Ratio of AUC (0 to infinity) in human at 75 mg, po in presence of 100 mg of ritonavir to AUC (0 to infinity) in human at 75 mg, po", "type": "ADME, organism-based", "settings": "in vivo"}, "[27]": {"test": "Renal clearance in healthy human at 5 mg, po administered as single dose coadministered with 100 mg of ritonavir by high-pressure liquid chromatography-tandem mass spectrometry/mass spectrometry method", "type": "ADME, organism-based, Kidney", "settings": "in vivo, read-out: CL_renal (converted)"}, "[28]": {"test": "Mean residence time in high fat fed healthy human at 50 mg, po administered as single dose coadministered with 100 mg of ritonavir", "type": "ADME, organism-based", "settings": "in vivo"}, "Homo sapiens [29]": {"tested_on": "Homo sapiens", "test": "Toxicity in healthy human assessed as occurrence of maculopapular rash at 100 mg, po administered as single dose", "type": "organism-based", "settings": "in vivo"}, "[30]": {"test": "Drug excretion in healthy human urine assessed as unchanged drug in healthy human at 12.5 mg, po administered as single dose by high-pressure liquid chromatography-tandem mass spectrometry/mass spectrometry method", "type": "ADME, organism-based", "settings": "read-out: Drug uptake", "in_short": "as §2"}},
  "data": [
    {"smiles": "CCN1c2ncc(CCOc3cc[n+]([O-])c4ccccc34)cc2C(=O)N(C)c2cccnc21", "note": "[BILR 355]", "values": [
      {"measurement": "Activity", "setting": "Homo sapiens [1]", "value": 16.7, "unit": "%"},
      {"measurement": "Activity", "setting": "Homo sapiens [2]", "value": 0, "unit": "%"},
      {"measurement": "Activity", "setting": "Homo sapiens [3]", "value": 0, "unit": "%"},
      {"measurement": "Activity", "setting": "Homo sapiens [4]", "value": 0, "unit": "%"},
      {"measurement": "dose excreted", "setting": "[5]", "value": 5.05, "unit": "%"},
      {"measurement": "dose excreted", "setting": "[6]", "value": 0.485, "unit": "%"},
      {"measurement": "MRT", "setting": "[7]", "value": 16.7, "unit": "h"},
      {"measurement": "AUC(0-inf)", "setting": "[8]", "value": 707, "unit": "ng·h/mL"},
      {"measurement": "MRT", "setting": "[9]", "value": 4.52, "unit": "h"},
      {"measurement": "MRT", "setting": "[10]", "value": 6.12, "unit": "h"},
      {"measurement": "Activity", "setting": "Homo sapiens [11]", "value": 0, "unit": "%"},
      {"measurement": "Vd/F", "setting": "[12]", "value": 1430, "unit": "L"},
      {"measurement": "Ratio", "setting": "Homo sapiens [13]", "value": 3.3},
      {"measurement": "Activity", "setting": "Homo sapiens [14]", "value": 0, "unit": "%"},
      {"measurement": "Vd/F", "setting": "[15]", "value": 163, "unit": "L"},
      {"measurement": "Tmax", "setting": "[16]", "value": 0.7, "unit": "h"},
      {"measurement": "Vd/F", "setting": "[17]", "value": 81.4, "unit": "L"},
      {"measurement": "dose excreted", "setting": "[18]", "value": 4.58, "unit": "%"},
      {"measurement": "Vd/F", "setting": "[19]", "value": 153, "unit": "L"},
      {"measurement": "Activity", "setting": "Homo sapiens [20]", "value": 16.7, "unit": "%"},
      {"measurement": "Activity", "setting": "Homo sapiens [21]", "value": 0, "unit": "%"},
      {"measurement": "Activity", "setting": "Homo sapiens [22]", "value": 0, "unit": "%"},
      {"measurement": "Activity", "setting": "Homo sapiens [23]", "value": 0, "unit": "%"},
      {"measurement": "Activity", "setting": "Homo sapiens [24]", "value": 16.7, "unit": "%"},
      {"measurement": "AUC(0-t)", "setting": "[25]", "value": 6540, "unit": "ng·h/mL"},
      {"measurement": "Ratio", "setting": "Homo sapiens [26]", "value": 15},
      {"measurement": "CL renal", "setting": "[27]", "value": 6.03, "unit": "mL/min"},
      {"measurement": "MRT", "setting": "[28]", "value": 18.7, "unit": "h"},
      {"measurement": "Activity", "setting": "Homo sapiens [29]", "value": 0, "unit": "%"},
      {"measurement": "dose excreted", "setting": "[30]", "value": 0.212, "unit": "%"}
    ]}
  ]
}
